Source: ChEMBL document CHEMBL4002590, “Design and Synthesis of a Pan-Janus Kinase Inhibitor Clinical Candidate (PF-06263276) Suitable for Inhaled and Topical Delivery for the Treatment of Inflammatory Diseases of the Lungs and Skin” (J Med Chem, 2017)
≈ marks a conversion by molar mass, not a printed value. Calls of active or inactive are those of the source. The calls are words filed in the database; no cut-off is given here.

Assays:
[1] = target: Non-receptor tyrosine-protein kinase TYK2 (Homo sapiens, UniProt P29597); test: Inhibition of Tyk2 (unknown origin) using peptide substrate preincubated for 60 mins followed by substrate addition and measured after 60 mins by microfluidic assay
Method in brief: (§1)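 Caliper microfluidic assay of peptide-substrate phosphorylation by the relevant JAK enzyme, run at 1 mM ATP; IC50 values are geometric means of at least three determinations.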

Liver = test: Metabolic stability in human liver microsomes assessed per mg protein; format: ADME, microsome
Method in brief: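 Metabolic stability measured as turnover in human liver microsomes.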

[2] = target: T1, Tyrosine-protein kinase JAK2 (Homo sapiens, UniProt O60674); test: Inhibition of GST tagged human recombinant JAK2 catalytic domain expressed in baculovirus using peptide substrate preincubated for 60 mins followed by substrate addition and measured after 60 mins by microfluidic assay; method in brief: as §1
[3] = Thermodynamic solubility of the compound in pH 7.4 water buffer using crystalline solid sample; format: physicochemical; settings: read-out: Therm_solubility
Method in brief: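 Thermodynamic solubility measured from crystalline solid in water buffered at pH 7.4.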

Rattus norvegicus [4] = test: Unbound clearance in rat at 0.5 mg/kg, iv; format: ADME, organism-based; settings: in vivo
[5] = Terminal half life in iv dosed rat at 0.5 mg/kg; format: ADME, organism-based; settings: in vivo, read-out: beta t1/2 (converted)
Canis familiaris = test: Intrinsic clearance in dog at 0.1 mg/kg, iv administered as 30 mins infusion; format: ADME, organism-based, Canis lupus familiaris; settings: in vivo, 0.5 h
[6] = Volume of distribution at steady state in dog at 0.1 mg/kg, iv administered as 30 mins infusion; format: ADME, organism-based, Canis lupus familiaris; settings: in vivo, read-out: Vdss
[7] = Oral bioavailability in rat at 1 mg/kg; format: ADME, organism-based; settings: in vivo
[8] = Plasma protein binding in dog at 0.1 mg/kg, iv administered as 30 mins infusion; format: ADME, organism-based, Canis lupus familiaris; settings: read-out: PPB
Mus musculus [9] = test: In vivo inhibition of JAK1/JAK2 in […] dosed Balb/c mouse assessed as inhibition of IL-6 induced STAT3 phosphorylation in lungs pretreated for 15 mins followed by IL-6 stimulation measured after 30 mins by ELISA; format: functional
Method in brief: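 Intratracheal dosing in mouse, then IL-6 given i.t.; phosphorylated STAT3 quantified in lung. Percent inhibition ± 95% CI from the difference in geometric means between vehicle/IL-6 and vehicle/saline groups; N = 6.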

Mus musculus [10] = test: In vivo inhibition of JAK2/TYK2 in Balb/c mouse model of IL-23 induced inflammation assessed as reduction of ear swelling pretreated topically as 4 % solution bid on ear for 12 consecutive days followed by IL-23 stimulation at 2 hrs post compound treatment on day 2, 4, 7, 9 and 11; format: functional
Method in brief: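 Mouse ear dermal model: compound applied topically as a 4% solution in propylene glycol 30, PEG400 30, dimethyl isosorbide 10, glycerin 25.9, BHA 0.1 (% wt/wt); repeated IL-23 ear injections, with ear swelling followed over 11 days.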

Mus musculus [11] = test: In vivo inhibition of JAK2 homodimer in Balb/c mouse assessed as inhibition of GM-CSF induced STAT5 phosphorylation in blood at 10 ug, it for 12 consecutive days; format: functional, organism-based
Method in brief: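 After i.t. dosing in mouse, GM-CSF-induced phosphorylated STAT5 measured in blood; percent inhibition ± 95% CI from geometric means versus vehicle groups; N = 3.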

[12] = target: 5-hydroxytryptamine receptor 7 (Homo sapiens) (UniProt P34969); test: Antagonist activity at recombinant human 5-HT7 receptor expressed in CHO cells assessed as inhibition of serotonin-induced cAMP accumulation at 10 uM after 30 mins by HTRF method relative to control; format: functional, cell-based
[13] = target: Tyrosine-protein kinase ABL1 (Homo sapiens) (UniProt P00519); test: Inhibition of recombinant human Abl kinase expressed in insect cells at 10 uM using Ulight-TK peptide substrate after 30 mins by LANCE method
Method in brief: (§2)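 Single-point screen at 10 μM within a broad panel of radioligand binding and enzyme inhibition assays covering receptors, transporters, enzymes and ion channels.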

[14] = target: Acetylcholinesterase (Homo sapiens) (UniProt P22303); test: Inhibition of recombinant human acetylcholinesterase expressed in HEK-293 cells at 10 uM using acetylthiocholine substrate after 30 mins by photometry; format: cell-based; method in brief: as §2
[15] = target: Alpha-2B adrenergic receptor (Homo sapiens) (UniProt P18089); test: Antagonist activity at recombinant human alpha 2B adrenergic receptor expressed in HEK293 cells assessed as inhibition of dexmedetomidine-induced cAMP accumulation at 10 uM after 30 mins by HTRF method; format: functional, cell-based
[16] = target: Vascular endothelial growth factor receptor 2 (Homo sapiens) (UniProt P35968); test: Inhibition of recombinant human KDR kinase expressed in insect Sf21 cells at 10 uM using Ulight-CAGAGAIETDKEYYTVKD as substrate after 60 mins by LANCE assay; method in brief: as §2
[17] = target: Aurora kinase A (Homo sapiens) (UniProt O14965); test: Inhibition of recombinant human AurA/Aur 2 kinase expressed in insect Sf21 cells at 10 uM using Ulight-RRRSLLE substrate after 15 mins by LANCE assay; method in brief: as §2
Mus musculus [18] = test: Effect on nerve activation in mouse up to 2 mg inhalation administered as micelle vehicle to delta fiber sensory nerve preparation; settings: in vivo, inhaled_or_intranasal
Method in brief: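 Mouse A delta fiber sensory nerve preparation given up to 2 mg in 400 μL of micelle vehicle; nerve activation recorded.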

Rattus norvegicus [19] = test: Toxicity in iv dosed rat for 7 days; format: organism-based; settings: in vivo, 168 h
Method in brief: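 Exploratory 7-day intravenous toxicology studies in rat and dog; margins expressed over total plasma AUC relative to projected exposure at a 200 μg human lung dose.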

Rattus norvegicus [20] = test: Genotoxicity in iv dosed rat after 7 days by peripheral blood micronucleus assay; format: toxicity, organism-based; settings: in vivo, 168 h
[21] = Chemical stability at room temperature up to 6 weeks; format: physicochemical; settings: 1008 h
Method in brief: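 Crystalline solid stored at room temperature and at 40 °C/75% relative humidity for up to 6 weeks; chemical stability assessed.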

[22] = Chemical stability in lactose using micronized sample up to 4 weeks; format: physicochemical; settings: 672 h
Method in brief: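 Jet-milled (micronized, ~2 μm) material blended with lactose and monitored for chemical and physical stability for up to 4 weeks.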

Mus musculus [23] = test: In vivo receptor occupancy at JAK1 in Balb/c mouse lungs at 10 to 100 ug, it measured after 4 hrs; format: functional, organism-based
Method in brief: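 JAK1 target occupancy in mouse lung measured over time after i.t. administration of 10 μg or 100 μg.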

Rattus norvegicus [24] = species on record: Rattus norvegicus; test: Displacement of [3H]batrachotoxinin from rat cerebral cortex sodium channel site-2 at 10 uM after 60 mins by scintillation counting method relative to control; method in brief: as §2
JAK1/TYK2 (Homo sapiens) = JAK1/TYK2 (Homo sapiens) (UniProt P23458+P29597)
JAK3/JAK1 (Homo sapiens) = JAK3/JAK1 (Homo sapiens) (UniProt P52333+P23458)
[25] = target: T1, Tyrosine-protein kinase JAK2

T1 sequence (O60674 whole entry, the tested form may be a part): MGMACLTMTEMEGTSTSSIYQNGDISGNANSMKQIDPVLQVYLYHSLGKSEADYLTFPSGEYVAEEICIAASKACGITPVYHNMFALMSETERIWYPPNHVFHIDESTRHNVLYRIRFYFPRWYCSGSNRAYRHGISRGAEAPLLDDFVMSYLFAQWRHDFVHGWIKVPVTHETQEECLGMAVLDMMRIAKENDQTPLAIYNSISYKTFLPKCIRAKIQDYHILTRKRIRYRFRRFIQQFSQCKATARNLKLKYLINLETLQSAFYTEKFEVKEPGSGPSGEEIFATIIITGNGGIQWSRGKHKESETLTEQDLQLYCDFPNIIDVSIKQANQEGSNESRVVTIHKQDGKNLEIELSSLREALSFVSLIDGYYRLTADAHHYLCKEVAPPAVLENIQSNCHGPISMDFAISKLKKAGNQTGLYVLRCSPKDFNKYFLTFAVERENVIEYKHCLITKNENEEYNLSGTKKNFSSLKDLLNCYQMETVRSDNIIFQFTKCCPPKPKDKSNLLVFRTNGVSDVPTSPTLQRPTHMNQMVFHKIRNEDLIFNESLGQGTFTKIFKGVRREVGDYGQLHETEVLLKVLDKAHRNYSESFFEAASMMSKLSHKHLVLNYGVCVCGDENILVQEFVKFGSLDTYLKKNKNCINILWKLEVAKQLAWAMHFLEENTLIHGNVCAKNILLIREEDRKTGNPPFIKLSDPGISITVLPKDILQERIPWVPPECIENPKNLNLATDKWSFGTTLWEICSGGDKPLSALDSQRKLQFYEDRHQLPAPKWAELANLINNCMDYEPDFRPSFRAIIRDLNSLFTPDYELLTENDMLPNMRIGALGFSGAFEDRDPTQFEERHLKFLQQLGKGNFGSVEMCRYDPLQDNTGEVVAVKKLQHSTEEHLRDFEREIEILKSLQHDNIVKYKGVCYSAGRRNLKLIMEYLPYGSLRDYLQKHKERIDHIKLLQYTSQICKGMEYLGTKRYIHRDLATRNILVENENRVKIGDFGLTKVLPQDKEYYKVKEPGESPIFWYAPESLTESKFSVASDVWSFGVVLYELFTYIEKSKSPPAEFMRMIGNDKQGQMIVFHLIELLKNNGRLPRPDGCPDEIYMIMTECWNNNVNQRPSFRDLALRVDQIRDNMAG
Chain of 5-hydroxytryptamine receptor 7 (Homo sapiens) (P34969 whole entry): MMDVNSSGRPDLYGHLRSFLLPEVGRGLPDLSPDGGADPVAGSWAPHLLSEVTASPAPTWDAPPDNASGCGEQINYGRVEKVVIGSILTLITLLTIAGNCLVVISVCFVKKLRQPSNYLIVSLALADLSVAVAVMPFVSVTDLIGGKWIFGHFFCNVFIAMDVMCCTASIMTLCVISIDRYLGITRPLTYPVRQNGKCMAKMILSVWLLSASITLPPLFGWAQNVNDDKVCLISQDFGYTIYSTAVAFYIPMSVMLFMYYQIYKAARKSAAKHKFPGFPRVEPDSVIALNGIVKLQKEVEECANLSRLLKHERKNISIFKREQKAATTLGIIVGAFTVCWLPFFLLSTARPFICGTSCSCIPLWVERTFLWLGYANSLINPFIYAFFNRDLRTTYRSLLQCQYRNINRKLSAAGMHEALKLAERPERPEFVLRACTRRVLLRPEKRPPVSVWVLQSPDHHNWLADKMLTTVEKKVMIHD
Chain of Acetylcholinesterase (Homo sapiens) (P22303 whole entry): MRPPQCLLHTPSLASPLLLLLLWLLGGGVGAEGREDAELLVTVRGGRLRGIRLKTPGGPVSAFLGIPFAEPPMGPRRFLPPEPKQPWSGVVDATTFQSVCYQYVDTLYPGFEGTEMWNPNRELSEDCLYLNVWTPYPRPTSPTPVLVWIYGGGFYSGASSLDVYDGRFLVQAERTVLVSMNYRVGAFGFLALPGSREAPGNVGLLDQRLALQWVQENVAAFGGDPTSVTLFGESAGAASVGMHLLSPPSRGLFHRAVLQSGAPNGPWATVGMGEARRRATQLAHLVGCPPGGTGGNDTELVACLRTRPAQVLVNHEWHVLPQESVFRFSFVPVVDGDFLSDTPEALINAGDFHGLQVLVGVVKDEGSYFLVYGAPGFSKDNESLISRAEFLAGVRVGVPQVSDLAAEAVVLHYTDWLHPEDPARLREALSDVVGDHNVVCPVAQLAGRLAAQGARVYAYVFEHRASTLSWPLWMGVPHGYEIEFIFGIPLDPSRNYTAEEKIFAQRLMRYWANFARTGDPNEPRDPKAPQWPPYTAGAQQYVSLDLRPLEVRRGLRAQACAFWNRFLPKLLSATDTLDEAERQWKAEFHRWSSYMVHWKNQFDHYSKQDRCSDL
Chain of Non-receptor tyrosine-protein kinase TYK2 (P29597 whole entry): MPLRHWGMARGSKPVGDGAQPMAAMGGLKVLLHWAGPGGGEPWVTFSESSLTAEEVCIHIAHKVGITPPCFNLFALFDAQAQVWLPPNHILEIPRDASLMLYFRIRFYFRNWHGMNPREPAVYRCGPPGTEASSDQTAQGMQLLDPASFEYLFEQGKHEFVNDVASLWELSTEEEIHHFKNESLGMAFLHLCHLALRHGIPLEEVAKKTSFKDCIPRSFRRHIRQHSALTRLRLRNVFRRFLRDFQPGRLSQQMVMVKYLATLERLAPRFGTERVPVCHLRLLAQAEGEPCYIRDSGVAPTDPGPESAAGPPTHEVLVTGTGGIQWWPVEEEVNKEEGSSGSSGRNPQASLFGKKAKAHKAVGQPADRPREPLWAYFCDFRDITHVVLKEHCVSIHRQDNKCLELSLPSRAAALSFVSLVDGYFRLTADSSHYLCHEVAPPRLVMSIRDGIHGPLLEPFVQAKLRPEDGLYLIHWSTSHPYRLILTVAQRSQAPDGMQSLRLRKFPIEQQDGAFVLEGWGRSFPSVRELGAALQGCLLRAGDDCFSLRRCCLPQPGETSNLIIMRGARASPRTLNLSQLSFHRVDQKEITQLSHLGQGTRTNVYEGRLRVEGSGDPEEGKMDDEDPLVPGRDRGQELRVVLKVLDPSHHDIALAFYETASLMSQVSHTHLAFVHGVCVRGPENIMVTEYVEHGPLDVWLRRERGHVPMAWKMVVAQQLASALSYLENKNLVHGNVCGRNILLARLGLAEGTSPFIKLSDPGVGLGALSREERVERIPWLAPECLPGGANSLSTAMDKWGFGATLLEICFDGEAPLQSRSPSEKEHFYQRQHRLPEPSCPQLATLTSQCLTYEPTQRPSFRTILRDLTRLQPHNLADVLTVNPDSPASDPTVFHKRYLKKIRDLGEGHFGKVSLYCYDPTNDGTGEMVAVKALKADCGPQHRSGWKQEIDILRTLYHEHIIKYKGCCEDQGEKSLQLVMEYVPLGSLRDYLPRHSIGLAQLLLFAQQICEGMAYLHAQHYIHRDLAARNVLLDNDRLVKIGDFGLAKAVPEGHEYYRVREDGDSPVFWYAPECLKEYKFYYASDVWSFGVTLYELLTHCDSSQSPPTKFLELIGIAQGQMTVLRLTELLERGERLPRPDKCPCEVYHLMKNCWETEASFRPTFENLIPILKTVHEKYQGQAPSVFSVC
Chain of Tyrosine-protein kinase ABL1 (Homo sapiens) (P00519 whole entry): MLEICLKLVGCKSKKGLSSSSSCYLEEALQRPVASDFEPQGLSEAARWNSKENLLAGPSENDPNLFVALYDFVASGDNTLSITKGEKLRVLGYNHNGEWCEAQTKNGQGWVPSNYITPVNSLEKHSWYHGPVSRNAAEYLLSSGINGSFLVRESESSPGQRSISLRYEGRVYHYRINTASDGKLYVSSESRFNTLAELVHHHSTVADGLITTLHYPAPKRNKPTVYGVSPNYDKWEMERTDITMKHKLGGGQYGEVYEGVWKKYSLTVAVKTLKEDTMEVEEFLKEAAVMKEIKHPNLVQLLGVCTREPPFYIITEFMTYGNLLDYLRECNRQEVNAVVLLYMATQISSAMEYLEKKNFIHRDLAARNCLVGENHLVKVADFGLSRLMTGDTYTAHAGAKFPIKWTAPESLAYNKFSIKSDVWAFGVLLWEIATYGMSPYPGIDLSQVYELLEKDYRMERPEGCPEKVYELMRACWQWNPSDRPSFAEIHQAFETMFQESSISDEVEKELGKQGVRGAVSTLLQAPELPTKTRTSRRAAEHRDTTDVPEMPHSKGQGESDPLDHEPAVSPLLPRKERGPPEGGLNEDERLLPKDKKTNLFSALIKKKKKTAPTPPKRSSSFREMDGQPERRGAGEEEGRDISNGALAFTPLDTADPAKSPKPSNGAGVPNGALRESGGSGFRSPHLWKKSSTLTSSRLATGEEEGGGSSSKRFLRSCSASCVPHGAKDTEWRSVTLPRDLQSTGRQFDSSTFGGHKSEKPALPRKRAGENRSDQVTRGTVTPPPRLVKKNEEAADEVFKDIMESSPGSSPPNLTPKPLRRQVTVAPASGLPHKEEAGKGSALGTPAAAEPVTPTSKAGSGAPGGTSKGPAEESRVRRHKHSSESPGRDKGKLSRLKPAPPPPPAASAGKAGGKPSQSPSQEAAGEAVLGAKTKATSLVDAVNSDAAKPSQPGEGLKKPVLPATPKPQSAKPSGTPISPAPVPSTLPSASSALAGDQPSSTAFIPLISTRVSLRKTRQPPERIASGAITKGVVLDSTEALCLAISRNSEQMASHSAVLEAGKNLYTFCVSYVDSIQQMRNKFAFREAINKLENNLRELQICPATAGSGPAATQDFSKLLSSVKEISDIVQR
Chain of Alpha-2B adrenergic receptor (Homo sapiens) (P18089 whole entry): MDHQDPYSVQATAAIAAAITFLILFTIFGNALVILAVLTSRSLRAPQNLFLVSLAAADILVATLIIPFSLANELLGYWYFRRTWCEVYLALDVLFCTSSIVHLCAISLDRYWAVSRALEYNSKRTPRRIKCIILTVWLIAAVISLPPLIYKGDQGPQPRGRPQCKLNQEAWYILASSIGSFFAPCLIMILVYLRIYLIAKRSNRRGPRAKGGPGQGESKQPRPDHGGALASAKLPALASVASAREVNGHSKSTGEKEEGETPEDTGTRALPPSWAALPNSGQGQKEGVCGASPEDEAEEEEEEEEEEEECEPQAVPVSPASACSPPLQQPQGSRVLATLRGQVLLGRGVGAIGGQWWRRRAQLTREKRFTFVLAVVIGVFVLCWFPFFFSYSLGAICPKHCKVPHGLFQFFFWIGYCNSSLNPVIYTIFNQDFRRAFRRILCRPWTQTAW

Compound `CCc1cc(O)c(F)cc1-c1ccc2c(-c3nc4c([nH]3)CCN(C(=O)c3cnc(N5CCCCC5)cn3)C4)n[nH]c2c1` has an IC50 [1] of 29.7 nM, a Stability (Liver) of 101 µL/min and an IC50 [2] of 23.1 nM. The solubility thermodynamic [3] was 0.5 µM (≈ 0.283 µg/mL), the CL free (Rattus norvegicus [4]) was > 2880 L/h/kg and the half-life [5] was 2.1 h. For the same compound, the CL (Canis familiaris) was 1.08 L/h/kg, the Vd [6] was 1 L/kg and the bioavailability [7] was < 5%. For the same compound, the fraction unbound at 0.5 h [8] was ≤ 0.001, the ED50 (Mus musculus [9]) was 3 µg and the inhibition (Mus musculus [9]) was “Dose-dependent effect”. The “inhibition (INH)” value (Mus musculus [10]) was 48%, the inhibition (Mus musculus [11]) was “inactive” and the inhibition [12] was > 50%. For the same compound, the inhibition [13] was > 50%, the inhibition [14] was > 50% and the inhibition [15] was > 50%. For the same compound, the inhibition [16] was > 50%, the inhibition [17] was > 50% and the Activity (Mus musculus [18]) was “Non-Toxic”. For the same compound, the Activity (Rattus norvegicus [19]) was “Non-Toxic”, the Activity (Rattus norvegicus [20]) was “Non-Toxic” and the Stability [21] was “Stable”. The Stability [22] was “Stable”, the Activity (Mus musculus [23]) was “Active” and the inhibition (Rattus norvegicus [24]) was > 50%. The fIC50 (JAK1/TYK2 (Homo sapiens)) was 0.62 nM, the fIC50 (JAK3/JAK1 (Homo sapiens)) was 1.8 nM and the fIC50 [25] was 5.2 nM.
